Test results: ChEMBL document CHEMBL6087468, “TKK130 is a 3-Hydroxy-Propanamidine (HPA) with Potent Antimalarial In Vivo Activity and a High Barrier to Resistance” (J Med Chem, 2025)
Active and inactive are the calls of the source. No cut-off for these calls is given here.

Assays:
[1] = test system: Plasmodium falciparum; test: Antimalarial activity against chloroquine-sensitive Plasmodium falciparum 3D7 infected in erythrocytes measured after 3 days by HRP2-ELISA analysis; assay type: functional, organism-based; details: 3D7, Erythrocyte, 72 h
[2] = test system: Plasmodium falciparum; test: Antimalarial activity against chloroquine, sulfadoxine, and pyrimethamine-resistant Plasmodium falciparum Dd2 infected in erythrocytes measured after 3 days by HRP2-ELISA analysis; assay type: functional, organism-based; details: Dd2, Erythrocyte, 72 h
[3] = test system: Plasmodium falciparum; test: Antimalarial activity against Plasmodium falciparum NF54 infected in human erythrocytes assessed as inhibition of parasite growth measured after 48 hrs incubation by [3H]hypoxanthine incorporation assay; assay type: functional, organism-based; details: NF54, Erythrocyte
[4] = Cytotoxicity against human HepG2 cells assessed as cell viability measured after 24 hrs by neutral red assay; assay type: toxicity, cell-based
[5] = test system: Plasmodium falciparum; test: (§1) Antimalarial activity against chloroquine, sulfadoxine, and pyrimethamine-resistant Plasmodium falciparum Dd2 infected in erythrocyte assessed as reduction in number of viable parasites at 10 times IC50 concentration treated for 72 hrs followed by allowed to recover in drug-free medium for 28 days by HRP2-ELISA analysis; assay type: functional, organism-based
[6] = test system: Plasmodium falciparum; test: as §1, with “120” for “72”; assay type: functional, organism-based
[7] = test system: Plasmodium falciparum; test: Induction of resistance development in Plasmodium falciparum Dd2 Pol delta at 2 x 10^7 initial inoculum per flask by single-step selection assay; assay type: functional, organism-based
[8] = test system: Plasmodium falciparum; test: Induction of resistance development in Plasmodium falciparum Dd2 Pol delta at 2 x 10^9 initial inoculum per flask at 9 nM measured 60 days of recovery time by single-step selection assay; assay type: functional, organism-based; details: time 60.0 day
[9] = test system: Plasmodium falciparum; test: Induction of resistance development in Plasmodium falciparum Dd2 Pol delta at 2 x 10^7 initial inoculum per flask measured on day 16 by single-step selection assay; assay type: functional, organism-based
[10] = test system: Plasmodium falciparum; test: Ex vivo antimalarial activity against Plasmodium falciparum clinical isolates; assay type: functional, organism-based
[11] = test system: Plasmodium falciparum; test: Antimalarial activity against multidrug-resistant Plasmodium falciparum Dd2 harboring pfcrt, pfmdr1, pfdhfr, pfdhps mutated loci assessed as inhibition of parasite growth incubated for 48 hrs by [3H]hypoxanthine incorporation assay; assay type: functional, organism-based
[12] = Plasma stability at 37 °C measured as remaining drug at 2 hrs sampled in triplicate (concentration 25 ng/mL 2 (TKK130)); assay type: ADME, cell-free; details: human, at 25 ng/mL, read-out: Stability
In short: (§2)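 Fresh EDTA human plasma warmed to 37 °C, spiked to 25 ng/mL (0.5% methanol final), split into three fractions, shaken at 37 °C. Samples at 0, 2, 4, 6, 24, 48 h precipitated with ice-cold acetonitrile containing internal standard; LC–MS/MS. Recovery = analyte/IS area ratio relative to 0 h; triplicate.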

[13] = Plasma stability at 37 °C measured as remaining drug at 4 hrs sampled in triplicate (concentration 25 ng/mL 2 (TKK130)); assay type: ADME, cell-free; details: human, at 25 ng/mL, read-out: Stability; in short: as §2
[14] = Plasma stability at 37 °C measured as remaining drug at 48 hrs sampled in triplicate (concentration 25 ng/mL 2 (TKK130)); assay type: ADME, cell-free; details: human, at 25 ng/mL, read-out: Stability; in short: as §2
[15] = Microsomal binding in human liver microsomes assessed as unbound fraction […] by Equilibrium dialysis; assay type: ADME, Microsome
In short: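 Equilibrium dialysis across 6 kDa regenerated cellulose membrane: donor 1 μM analyte in 0.5 mg/mL pooled HLMs in 0.1 M potassium phosphate buffer, acceptor 0.9% saline, 24 h at 37 °C. Donor diluted 1:20 in 4% BSA, acetonitrile precipitation, LC–MS/MS against matrix calibration curves; fraction bound from volume-corrected equation, unbound = 1 − bound; triplicate.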

[16] = Plasma protein binding in plasma (unknown origin) at 25 ng/ml measured after 24 hrs by dilution method; assay type: ADME, cell-free
In short: (§3)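 Equilibrium dialysis with donor plasma diluted 1:10 or 1:20 in 0.9% saline, spiked at 25 ng/mL, against 0.9% saline acceptor for 24 h at 37 °C. Concentrations by LC–MS/MS against diluted-plasma calibration curves; unbound fraction (acceptor/donor) back-calculated to undiluted plasma; triplicate; itraconazole reference.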

[17] = Unbound drug concentration in plasma (unknown origin) at 25 ng/ml measured after 24 hrs by dilution method; assay type: ADME, cell-free; in short: as §3
[18] = test system: Plasmodium falciparum; test: Antimalarial activity against Plasmodium falciparum Dd2 SJ557733 harboring Pfatp4-mutant infected in human erythrocytes assessed as inhibition of parasite growth measured after 72 hrs incubation by [3H]hypoxanthine incorporation assay; assay type: functional, organism-based; details: Dd2 SJ557733, Erythrocyte
In short: (§4)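 Dd2 parent line, and mutants made from it by gene editing or drug selection. Growth inhibition measured by the 72 h [3H]hypoxanthine incorporation assay at Swiss TPH. Values are means of 2 independent biological replicates.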

[19] = test system: Plasmodium falciparum; test: Antimalarial activity against Plasmodium falciparum Dd2 MMV183 harboring PfACoAS-mutant infected in human erythrocytes assessed as inhibition of parasite growth measured after 72 hrs incubation by [3H]hypoxanthine incorporation assay; assay type: functional, organism-based; details: Dd2 MMV183, Erythrocyte; in short: as §4
[20] = target: Voltage-gated inwardly rectifying potassium channel KCNH2 (Homo sapiens, UniProt Q12809); test: Inhibition of hERG by fluorescence polarization assay; assay type: toxicity
Chain of Voltage-gated inwardly rectifying potassium channel KCNH2 (Q12809 whole entry): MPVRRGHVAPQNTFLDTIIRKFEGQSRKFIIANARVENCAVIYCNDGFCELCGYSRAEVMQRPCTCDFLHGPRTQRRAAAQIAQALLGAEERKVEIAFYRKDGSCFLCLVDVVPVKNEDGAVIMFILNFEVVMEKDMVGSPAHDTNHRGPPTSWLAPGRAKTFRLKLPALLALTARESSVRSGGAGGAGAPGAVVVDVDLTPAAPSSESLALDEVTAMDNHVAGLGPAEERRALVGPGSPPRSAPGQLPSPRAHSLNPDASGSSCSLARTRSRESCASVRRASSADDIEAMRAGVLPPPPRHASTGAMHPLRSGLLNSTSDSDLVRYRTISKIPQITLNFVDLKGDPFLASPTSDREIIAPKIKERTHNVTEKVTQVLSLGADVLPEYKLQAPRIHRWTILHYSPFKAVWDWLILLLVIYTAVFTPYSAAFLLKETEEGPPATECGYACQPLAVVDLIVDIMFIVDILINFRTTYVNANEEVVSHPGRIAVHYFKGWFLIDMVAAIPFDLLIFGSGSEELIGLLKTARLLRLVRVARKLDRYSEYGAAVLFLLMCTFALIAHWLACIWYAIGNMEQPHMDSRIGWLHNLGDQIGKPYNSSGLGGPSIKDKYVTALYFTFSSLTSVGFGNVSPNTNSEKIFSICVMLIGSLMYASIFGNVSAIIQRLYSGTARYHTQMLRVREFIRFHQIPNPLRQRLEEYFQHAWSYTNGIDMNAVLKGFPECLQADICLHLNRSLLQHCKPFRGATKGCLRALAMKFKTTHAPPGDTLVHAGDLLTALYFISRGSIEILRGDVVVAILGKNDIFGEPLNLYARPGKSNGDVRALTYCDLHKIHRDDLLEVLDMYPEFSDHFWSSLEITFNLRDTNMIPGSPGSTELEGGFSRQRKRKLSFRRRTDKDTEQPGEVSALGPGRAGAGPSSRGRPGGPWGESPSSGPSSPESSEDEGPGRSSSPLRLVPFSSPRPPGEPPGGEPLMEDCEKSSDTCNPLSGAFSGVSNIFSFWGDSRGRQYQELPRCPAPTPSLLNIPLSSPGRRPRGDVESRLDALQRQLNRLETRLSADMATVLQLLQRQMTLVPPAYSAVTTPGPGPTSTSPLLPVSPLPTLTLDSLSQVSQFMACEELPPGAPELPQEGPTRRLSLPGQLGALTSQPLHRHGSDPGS

[21] = test system: Plasmodium berghei; test: In vivo antiplasmodial activity against Plasmodium berghei infected mouse model assessed as parasitemia suppression in blood at 10 mg/kg, po treated 4 times measured at 96 hrs post infection by fluorescence-activated cell sorting (FACS) analysis; assay type: functional
[22] = test system: Plasmodium berghei; test: In vivo antiplasmodial activity against Plasmodium berghei infected mouse model assessed as mean survival time at 30 mg/kg, po treated 4 times measured at 96 hrs post infection by fluorescence-activated cell sorting (FACS) analysis (reference value: 4 days); assay type: functional
[23] = test system: Plasmodium berghei; test: In vivo antiplasmodial activity against Plasmodium berghei infected mouse model assessed as curation rate at 10 mg/kg, po treated 4 times measured at 96 hrs post infection by fluorescence-activated cell sorting (FACS) analysis; assay type: functional
[24] = test system: Plasmodium berghei; test: In vivo antiplasmodial activity against Plasmodium berghei infected mouse model assessed as curation rate at 50 mg/kg, po treated 4 times measured at 96 hrs post infection by fluorescence-activated cell sorting (FACS) analysis; assay type: functional
[25] = test system: Plasmodium berghei; test: In vivo antiplasmodial activity against Plasmodium berghei infected mouse model assessed as curation rate at 3 mg/kg, po treated 4 times measured at 96 hrs post infection by fluorescence-activated cell sorting (FACS) analysis; assay type: functional
[26] = Cmax in mouse infected with Plasmodium berghei at 10 mg/kg, po; assay type: ADME, organism-based; details: in vivo
In short: (§5)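 Single oral dose to P. berghei-infected mice, 2 mice per dose group. Blood sampled at 1, 4 and 24 h post-dose as dried blood spots, plus a blank "0 h" reading. Spots diluted 1:5 (3, 10 mg/kg) or 1:10 (30 mg/kg), then quantified by LC–MS/MS against a whole-blood calibration of 1.56–800 ng/mL with QCs at three levels.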

[27] = Cmax in mouse infected with Plasmodium berghei at 30 mg/kg, po; assay type: ADME, organism-based; details: in vivo; in short: as §5
[28] = Tmax in mouse infected with Plasmodium berghei at 10 mg/kg, po; assay type: ADME, organism-based; details: in vivo
In short: (§6)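 Infected mice (n = 2 per dose) given a single oral dose of 3, 10 or 30 mg/kg; blood sampled as dried blood spots at 1, 4 and 24 h post-dose, diluted before LC–MS analysis against whole-blood dried-spot calibration (1.56–800 ng/mL) with QCs; tmax from concentration–time profiles.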

[29] = Tmax in mouse infected with Plasmodium berghei at 30 mg/kg, po; assay type: ADME, organism-based; details: in vivo; in short: as §6
[30] = AUC (0 to t) in mouse infected with Plasmodium berghei at 10 mg/kg, po; assay type: ADME, organism-based; details: in vivo; in short: as §5
[31] = AUC (0 to t) in mouse infected with Plasmodium berghei at 30 mg/kg, po; assay type: ADME, organism-based; details: in vivo; in short: as §5

SMILES: Cl.N=C(CC(O)c1cc2c(F)cc(F)cc2c2cc(C(F)(F)F)ccc12)Nc1ccc(F)cc1 (stereo unspecified)
- IC50 [1]: 2 nM
- IC50 [2]: 3 nM
- IC50 [3]: 11 nM
- IC50 at 24 h [4]: 20000 nM
- Activity [5]: Active
- Activity [6]: Active
- Activity [7]: Active; No Resistant Parasites Generated
- Activity [8]: Active; No Subsequent Parasite Growth Observed
- Activity [9]: inactive
- IC50 [10]: 7.5 nM
- IC50 [11]: 172 nM
- remaining at 2 h, 25 ng/mL [12]: 90.2%
- remaining at 4 h, 25 ng/mL [13]: 89.1%
- remaining at 48 h, 25 ng/mL [14]: 59.4%
- Activity [15]: 2.6%
- fraction unbound at 24 h, 25 ng/ml [16]: 0.004
- Cp(f) [17]: 0.4%
- IC50 [18]: 11 nM
- IC50 [19]: 13 nM
- IC50 [20]: 300 nM
- Activity [21]: 99.9%
- MSD [22]: 30 days
- Activity [23]: 33%
- Activity [24]: 100%
- Activity [25]: 0%
- Cmax [26]: 599 ng/mL
- Cmax [27]: 2030 ng/mL
- Tmax [28]: 4 h
- Tmax [29]: 4 h
- AUC(0-t) [30]: 11600 ng·h/mL
- AUC(0-t) [31]: 40900 ng·h/mL
